From ChEMBL document CHEMBL1133748, “Synthesis and cytotoxic and antitumor activity of benzo[b]pyrano[3, 2-h]acridin-7-one analogues of acronycine” (J Med Chem, 2000)
Where “and” joins values, the source holds several entries; their conditions need not be identical. Equal entries are not always repeated.

Columns and labels:
L1210 = assay: In vitro inhibition of L1210 cell proliferation.; format: functional, cell-based; details: Mus musculus
How it was run: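 L1210 murine leukemia cells grown in RPMI 1640 with 10% fetal calf serum, 2 mM glutamine, penicillin/streptomycin, 10 mM HEPES pH 7.4. Exposed 48 h to nine serial drug dilutions in triplicate. Microculture tetrazolium assay read-out. IC50 = concentration halving optical density versus untreated controls; mean of at least 2 separate experiments.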

Mus musculus [1] = assay: Optimal therapeutic effect without toxicity in mice inoculated ip with P388 cells on day 0 with 12.5 mg/kg iv of compound on day 1; format: functional
Mus musculus [2] = assay: Optimal therapeutic effect without toxicity in mice inoculated ip with P388 cells on day 0 with 12.5 mg/kg ip of compound on day 1; format: functional; details: route intraperitoneal
Mus musculus [3] = assay: Optimal therapeutic effect without toxicity in mice inoculated ip with C38 cells on day 0 with 3.12 mg/kg iv of compound measured on day 31; format: functional, MC-38
Mus musculus [4] = assay: Optimal therapeutic effect without toxicity in mice inoculated ip with C38 cells on day 0 with 6.25 mg/kg iv of compound measured on day 31; format: functional, MC-38
Mus musculus [5] = assay: Optimal therapeutic effect without toxicity in mice inoculated ip with P388 cells on day 0 with 12.5 mg/kg iv of compound on day 1
Mus musculus [6] = assay: Optimal therapeutic effect without toxicity in mice inoculated ip with P388 cells on day 0 with 200 mg/kg ip of compound on day 1; format: functional; details: route intraperitoneal

SMILES | IC50 (L1210) | further results
COc1cc2c(c3c1c(=O)c1cc4ccccc4cc1n3C)[C@@H](OC(=O)CC(C)C)[C@@H](OC(=O)CC(C)C)C(C)(C)O2 | 0.5 µM | –
COc1cc2c(c3c1c(=O)c1cc4ccccc4cc1n3C)[C@@H](OC(C)=O)[C@@H](OC(=O)CC(C)C)C(C)(C)O2 | 0.5 µM | –
C=C1Oc2cc(OC)c3c(=O)c4cc5ccccc5cc4n(C)c3c2C1(C)C | 14.1 µM | –
CCC(=O)O[C@@H]1c2c(cc(OC)c3c(=O)c4cc5ccccc5cc4n(C)c23)OC(C)(C)[C@@H]1OC(=O)CC | 0.9 µM | –
COc1cc2c(c3c1c(=O)c1cc4ccccc4cc1n3C)[C@@H](O)[C@@H](OC(=O)c1ccccc1)C(C)(C)O2 | 1.7 µM | –
Oc1cc(O)c2c(O)c3cc4ccccc4cc3nc2c1 | 6 µM | –
C=C1Oc2cc(O)c3c(O)c4cc5ccccc5cc4nc3c2C1(C)C | 3.2 µM | –
CC1(C)C=Cc2c(cc(O)c3c(O)c4cc5ccccc5cc4nc23)O1 | 10.2 µM | –
COc1c2c(cc3c1c(=O)c1cc4ccccc4cc1n3C)OC(C)(C)C=C2 | 4.9 µM | –
Cn1c2cc3ccccc3cc2c(=O)c2c(O)cc3c(c21)C=CC(C)(C)O3 | 17.9 µM | –
C=C1Oc2cc3c(c(OC)c2C1(C)C)c(=O)c1cc2ccccc2cc1n3C | 8.5 µM | –
C=C1Oc2cc(O)c3c(=O)c4cc5ccccc5cc4n(C)c3c2C1(C)C | 9 µM | –
COc1cc2c(c3c1c(=O)c1cc4ccccc4cc1n3C)[C@H]1OC(=O)OC1C(C)(C)O2 (stereo partly drawn) | 0.02 µM | T/C (survival) (Mus musculus [1]): 157%; T/C (survival) (Mus musculus [2]): 327%; T/C (tumor vol) (Mus musculus [3]): 18%
COc1cc2c(c3c1c(=O)c1cc4ccccc4cc1n3C)[C@@H](O)[C@@H](OC(=O)CC(C)C)C(C)(C)O2 | 1.9 µM | –
COc1cc2c(c3c1c(=O)c1cc4ccccc4cc1n3C)[C@@H](OC(C)=O)[C@@H](OC(C)=O)C(C)(C)O2 | 0.6 µM | T/C (tumor vol) (Mus musculus [4]): 4%; T/C (survival) (Mus musculus [2]; 12.5 mg/kg): 213% and 178%
COc1cc2c(c3c1c(=O)c1cc4ccccc4cc1n3C)[C@@H](OC(C)=O)[C@@H](OC(=O)c1ccccc1)C(C)(C)O2 | 0.2 µM | –
COc1cc2c(c3c1c(=O)c1cc4ccccc4cc1n3C)[C@@H](O)[C@@H](O)C(C)(C)O2 | 40.8 µM | –
COc1cc2c(c3c1c(=O)c1ccccc1n3C)[C@@H](OC(C)=O)[C@@H](OC(C)=O)C(C)(C)O2 (racemic) | 3.4 µM | T/C (survival) (Mus musculus [5]): 202%; T/C (survival) (Mus musculus [2]): 224%
COc1cc2c(c3c1c(=O)c1ccccc1n3C)C=CC(C)(C)O2 [ACRONINE] | 19.9 µM | T/C (survival) (Mus musculus [6]): 125%
COc1cc2c(c3c1c(=O)c1cc4ccccc4cc1n3C)C=CC(C)(C)O2 [BENZO[B]ACRONYCINE] | 1.9 µM | –
